From PubChem BioAssay come the findings set out here.

Assay [1] in a line: inhibitors of TNFa-induced NFkB p65 translocation, primary screen, imaging, HUVEC, MLSMR starter and 10KST1 sets (AID 438;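 active = inhibition above 20% together with a positive visual image hit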;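 note: compound added about 3h40 before a 20 min TNFalpha stimulation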;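 for inhibition: signal is the nuclear over cytoplasmic p65 intensity ratio per well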). Particulars: HUVEC TNFa-induced p65 nuclear translocation; cell count: measured here: nuclei count (cytotoxicity indicator), at 2.08 µM; inhibition: at 2 µM, stronger effect = higher value, 0% TNFa-plus-vehicle, 100% no-TNFa wells.
Assay [2] in a line: reduction of polyQ htt aggregates in cells – imaging, exon1htt(103Q)mCFP cells, high-content imaging, primary screen (AID 483).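 For nuclei count: percent of the per-plate median nuclei count of sample wells.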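 Note: compound exposure lasted 3 days before fixation.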 To be noted: exon1htt(103Q)mCFP cell line, aggregate imaging, at 2 µM; inhibition of aggregation: stronger effect = higher value; nuclei count: measured here: cell count, toxicity.
The nature of assay [3]: endothelial E-selectin expression blockers – imaging, HUVEC, immunofluorescence, MLSMR starter and 10KST1 sets, primary screen (AID 487;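 active = visually confirmed hit in the image check and inhibition above 20%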;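 for inhibition: signal is fraction of cell area covered by stained E-selectin grains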;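 for nuclei count: 100% = median nuclei count of all wells on the same plate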). Particulars: HUVEC TNFalpha-induced E-selectin immunofluorescence imaging, at 2 µM; inhibition: stronger effect = higher value; nuclei count: measured here: cell number, toxicity.
The target of assay [4] is Voltage-gated potassium channel subunit beta-2 (Rattus norvegicus) (UniProt P62483). As to the kind of experiment: inhibitors of rat Kvbeta2 reductase activity – biochemical, NADPH fluorescence, primary screen (AID 622;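 active = fluorescence slope higher than the sample average by over 3 SD, cut at about -0.22 in these data, passing the limit was not always enough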;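 note: slope of raw intensity against log time taken from 70 to 1610 s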). To be noted: recombinant KvBeta, 4-cyanobenzaldehyde reduction, at 10 µM, stronger effect = higher value.
The target is the same in assay [5]. As to the kind of experiment: enhancers of rat Kvbeta2 NADPH turnover – biochemical, NADPH fluorescence, primary screen (AID 623;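 active = NADPH fluorescence slope more negative than the mean of all samples by about 3 SD, 99.7% confidence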;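 note: fluorescence intensity change per second fitted from 20 to 320 s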). Particulars: Recombinant KvBeta, NADPH fluorescence decrease slope, 10 min; at 10 µM; stronger effect = lower value.
Assay [6] addresses Muscarinic acetylcholine receptor M4 (Homo sapiens) (UniProt P08173). As to the kind of experiment: M4-linked GIRK flux change, two-sided – cell-based, HEK293 M4/GIRK, thallium flux, BTC-AM, M4 allosteric agonist project, primary screen (AID 625;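 active = fluorescence slope after compound addition differing from the mean of all tested samples at 99.7% confidence, mostly higher but some lower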;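 note: thallium influx through GIRK channels coupled to M4 in HEK293 cells with BTC-AM dye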). To be noted: at 10 µM, actives lie on both sides. The procedure, abridged: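 Material: HEK293 cells with M4 receptor and GIRK channels; Times: cells overnight at 37 °C, BTC-AM loading 1 h, reads 2 min total; Technique: kinetic BTC-AM fluorescence sampled at 1 Hz, 10 s pre-addition baseline; Read-out basis: slope over 15–24 s of trace normalized to starting intensity; Controls: carbachol positive, DMSO negative.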

Assay [7] is described as follows: blockers of RIG-like receptor reporter activation – cell-based, Sendai virus stimulus, luciferase, 10K MLSCN set, TLR/RLR signaling modifier project, primary screen (AID 602276;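 active = inhibition at or above 50% at 10 µM; inactive = inhibition below 50%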;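 note: firefly luciferase from ISG56 promoter only with Renilla not read in this screen; 0% = Sendai virus plus DMSO and 100% = medium plus DMSO without virus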). Particulars: HEK293 RL24 IRF3 luciferase reporter, at 10 µM, stronger effect = higher value. A general note: Reporter assays use an easily measured gene product as a stand-in for the process of interest.

Assay [8] can be described thus: TLR3 IRF3 reporter activation blockers – cell-based, poly I:C stimulus, luciferase, 10K MLSCN set, primary screen (AID 602277;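 active = inhibition of the reporter signal at or above 50%; inactive = inhibition below 50%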). Particulars: HEK293-TLR3 RL24 IRF3 luciferase reporter, at 10 µM, stronger effect = higher value.

Molecules are shown by their SMILES. Activity calls are given as the source filed them.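 Rule for the calls, unless noted: active = visual image review flags a hit and inhibition of aggregation exceeds 20%; inconclusive = visual hit but inhibition at or below 20%; inactive = no hit on visual image review.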

Voltage-gated potassium channel subunit beta-2 (Rattus norvegicus), sequence (P62483 whole entry, looked up): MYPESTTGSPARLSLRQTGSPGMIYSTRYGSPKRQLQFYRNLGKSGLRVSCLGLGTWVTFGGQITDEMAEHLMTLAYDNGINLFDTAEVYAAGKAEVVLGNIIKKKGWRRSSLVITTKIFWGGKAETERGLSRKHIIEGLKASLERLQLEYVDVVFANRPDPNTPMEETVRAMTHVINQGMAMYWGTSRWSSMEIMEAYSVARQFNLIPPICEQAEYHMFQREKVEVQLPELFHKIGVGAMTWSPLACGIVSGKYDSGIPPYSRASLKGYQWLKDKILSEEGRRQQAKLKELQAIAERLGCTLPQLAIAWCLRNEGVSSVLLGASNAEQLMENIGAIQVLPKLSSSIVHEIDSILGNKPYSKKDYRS
Muscarinic acetylcholine receptor M4 (Homo sapiens), sequence (P08173 whole entry, looked up): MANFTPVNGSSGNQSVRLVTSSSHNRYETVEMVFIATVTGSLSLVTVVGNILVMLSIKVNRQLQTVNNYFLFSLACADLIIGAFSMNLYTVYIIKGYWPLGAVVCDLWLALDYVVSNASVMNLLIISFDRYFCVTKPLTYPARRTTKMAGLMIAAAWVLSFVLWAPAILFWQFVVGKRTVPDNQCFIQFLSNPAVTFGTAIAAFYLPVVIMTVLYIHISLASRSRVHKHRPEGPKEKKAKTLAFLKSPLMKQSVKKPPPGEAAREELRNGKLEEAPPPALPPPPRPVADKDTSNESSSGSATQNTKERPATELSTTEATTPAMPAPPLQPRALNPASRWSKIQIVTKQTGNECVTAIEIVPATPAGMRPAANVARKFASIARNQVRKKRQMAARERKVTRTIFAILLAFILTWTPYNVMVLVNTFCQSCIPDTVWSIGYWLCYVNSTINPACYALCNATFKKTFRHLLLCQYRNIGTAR

As to `COc1ccc(C(=O)OC(COc2ccccc2)Cn2ccnc2)cc1` (centres undefined), the cell count in assay [1] is 348. In addition, the inhibition was -7.4% (inactive) in assay [1], 13.4% (inactive) in assay [3], -15.3% (inactive) in assay [7] and -24.8% (inactive) in assay [8]. In addition, the inhibition of aggregation in assay [2] is -15.3% (inactive). In addition, the nuclei count was determined as 98% in assay [2] and 118% in assay [3]. Besides, the fluorescence slope in assay [4] is -0.291 (inactive); in assay [6], 0.00691 (inactive). The NADPH fluorescence slope in assay [5] was 6.7e-06 (inactive).

For `Cc1nnc(SCC(=O)Nc2ccc3c4c(cccc24)CC3)n1C`, the cell count in assay [1] is 336. Besides, the inhibition in assay [1] was 1.8% (inactive); in assay [3] it was -41.4% (inactive); in assay [7], 15.8% (inactive); in assay [8], 5.58% (inactive). Also, the inhibition of aggregation in assay [2] is -11.5% (inactive). Besides, the nuclei count in assay [2] is 97.3%; in assay [3], 108%. Also, the fluorescence slope in assay [4] is -0.24 (inactive); in assay [6], 0.00568 (inactive). Also, the NADPH fluorescence slope in assay [5] was -4.5e-05 (inactive).

With `CC(C)=CC(=O)OCC(=O)NC(=O)NC(C)(C)C`, the cell count in assay [1] was 220. Further, the inhibition in assay [1] is 13.1% (inactive); in assay [3], 3.9% (inactive); in assay [7], -2.29% (inactive); in assay [8], 9.61% (inactive). Further, in assay [2], the inhibition of aggregation was 14.1% (inactive). The nuclei count in assay [2] amounted to 97.7%; in assay [3], 98.5%. The values for the fluorescence slope in assay [4] and in assay [6] were -0.591 (inactive) and 0.00792 (inactive), respectively. Also, the NADPH fluorescence slope in assay [5] is -1.3e-05 (inactive).

For the compound `Nc1nonc1C(=O)NCCNCc1cc(Br)ccc1OCc1ccccc1F`, the cell count in assay [1] came to 422. For the same compound, the inhibition was -2.4% (inactive) in assay [1], -4.2% (inactive) in assay [3], -2.45% (inactive) in assay [7] and -30.4% (inactive) in assay [8]. Also, the inhibition of aggregation in assay [2] was 18.5% (inactive). Further, the nuclei count in assay [2] came out at 89.6%; in assay [3] it was 123%. Besides, the fluorescence slope in assay [4] is -0.574 (inactive); in assay [6] it was 0.00396 (inactive). For the same compound, the NADPH fluorescence slope in assay [5] was -3.2e-05 (inactive).

As to `NC(=O)CSc1nnc(-c2ccc(O)cc2)n1Cc1ccco1`, the cell count in assay [1] is 371. In addition, the inhibition in assay [1] was -0.2% (inactive); in assay [3] it was -112% (inactive); in assay [7], 11.3% (inactive); in assay [8], 19.8% (inactive). In addition, the inhibition of aggregation in assay [2] is 18.6% (inactive). Further, the nuclei count was determined as 98.1% in assay [2] and 93.2% in assay [3]. The fluorescence slope in assay [4] was -0.531 (inactive); in assay [6], 0.00558 (inactive). For the same compound, the NADPH fluorescence slope in assay [5] was -4.4e-05 (inactive).

In the case of `CC1(C)NC(=O)N(CC(O)CN(Cc2ccccc2)Cc2ccccc2)C1=O` (centres undefined), the cell count in assay [1] turned out to be 606. For the same compound, the inhibition is 9.2% (inactive) in assay [1], -13% (inactive) in assay [3], 9.57% (inactive) in assay [7] and 21.2% (inactive) in assay [8]. Also, the inhibition of aggregation in assay [2] was 14% (inactive). The nuclei count in assay [2] was found to be 84.4%; in assay [3], 113%. The fluorescence slope in assay [4] is -0.299 (inactive); in assay [6], 0.00564 (inactive). The NADPH fluorescence slope in assay [5] is -4e-05 (inactive).

As to `CCOC(=O)CSc1nnc(-c2cccnc2)n1Cc1ccccc1`, in assay [1], the cell count turned out to be 568. Moreover, the inhibition was 16.6% (inactive) in assay [1], -105% (inactive) in assay [3], -4.13% (inactive) in assay [7] and 1.14% (inactive) in assay [8]. Further, the inhibition of aggregation in assay [2] is 10.1% (inactive). The nuclei count came to 97.1% in assay [2] and 158% in assay [3]. Besides, the figures for the fluorescence slope in assay [4] and in assay [6] were -0.576 (inactive) and 0.00573 (inactive), respectively. The NADPH fluorescence slope in assay [5] was 1.1e-05 (inactive).

As to `S=c1[nH]c2ccc(Cl)cc2[nH]1`, the cell count in assay [1] stood at 457. Also, the inhibition is -3.8% (inactive) in assay [1], -78.7% (inactive) in assay [3], 21.3% (inactive) in assay [7] and 33.3% (inactive) in assay [8]. For the same compound, in assay [2], the inhibition of aggregation is -4% (inactive). Besides, the nuclei count in assay [2] was 91.1%; in assay [3] it was 110%. Besides, the fluorescence slope in assay [4] was -0.449 (inactive); in assay [6], 0.00564 (inactive). In assay [5], the NADPH fluorescence slope was -3.7e-05 (inactive).

With `CCCCN(c1ccccc1)S(=O)(=O)c1ccc2c(c1)CCN2C(=O)CCC(=O)O`, the cell count in assay [1] turned out to be 648. Besides, the inhibition in assay [1] is 1.3% (inactive); in assay [3], -65.5% (inactive); in assay [7] it was 22.6% (inactive); in assay [8], 99.4% (active). In addition, the inhibition of aggregation in assay [2] is 7.8% (inactive). For the same compound, the nuclei count is 112% in assay [2] and 117% in assay [3]. Also, the fluorescence slope in assay [4] was -0.526 (inactive); in assay [6] it was 0.00543 (inactive). Moreover, in assay [5], the NADPH fluorescence slope was 5.3e-05 (inactive).

For `C=Cn1c(C(=O)O)cc(CC)c1-c1ccccc1`, in assay [1], the cell count stood at 642. The inhibition in assay [1] was -12.5% (inactive); in assay [3], -51.5% (inactive); in assay [7], 10.9% (inactive); in assay [8] it was 9.07% (inactive). Besides, in assay [2], the inhibition of aggregation was -22.8% (inactive). Besides, the nuclei count in assay [2] was 107%; in assay [3], 112%. Also, the fluorescence slope was -0.55 (inactive) in assay [4] and 0.00458 (inactive) in assay [6]. Further, in assay [5], the NADPH fluorescence slope is -4.3e-05 (inactive).

Consider `Cc1ccc(C)c(OCC(O)CN2C(C)CCCC2C)c1` (centres undefined), for which, in assay [1], the cell count worked out at 379. Further, the inhibition is 0% (inactive) in assay [1], -71.2% (inactive) in assay [3], 13.4% (inactive) in assay [7] and 26.5% (inactive) in assay [8]. The inhibition of aggregation in assay [2] is 2.7% (inactive). The nuclei count in assay [2] was 93.8%; in assay [3], 117%. The figures for the fluorescence slope in assay [4] and in assay [6] were -0.526 (inactive) and 0.00528 (inactive), respectively. For the same compound, the NADPH fluorescence slope in assay [5] is 5e-05 (inactive).

As to `COc1ccccc1CN(Cc1nc2ccccc2c(=O)[nH]1)C(=O)Nc1ccccc1`, in assay [1], the cell count is 733. The inhibition in assay [1] was -6.8% (inactive); in assay [3] it was -68.2% (inactive); in assay [7], 3.14% (inactive); in assay [8], 12.2% (inactive). In addition, in assay [2], the inhibition of aggregation was 16.9% (inactive). In addition, the results for the nuclei count in assay [2] and in assay [3] were 87.7% and 134%, respectively. Further, the fluorescence slope was -0.49 (inactive) in assay [4] and 0.0059 (inactive) in assay [6]. Further, in assay [5], the NADPH fluorescence slope was -4.8e-05 (inactive).

`CCOCCCNC(=O)C1CCC(=O)N1CCc1ccccc1` (centres undefined): the cell count in assay [1] was 237. The inhibition was 2.7% (inactive) in assay [1], -20% (inactive) in assay [3], 5.67% (inactive) in assay [7] and 12.9% (inactive) in assay [8]. In addition, the inhibition of aggregation in assay [2] was 1.1% (inactive). Also, the values for the nuclei count in assay [2] and in assay [3] were 92.5% and 95.1%, respectively. In addition, the values for the fluorescence slope in assay [4] and in assay [6] were -0.568 (inactive) and 0.00522 (inactive), respectively. Moreover, in assay [5], the NADPH fluorescence slope was -6.9e-06 (inactive).

For the compound `COc1cc(C(=O)N2CCN(C(=O)CC(C)C)CC2)cc(OC)c1OC`, the cell count in assay [1] came out at 550. Moreover, the inhibition in assay [1] was 3.6% (inactive); in assay [3], -73.6% (inactive); in assay [7], -10.1% (inactive); in assay [8], -1.34% (inactive). The inhibition of aggregation in assay [2] was 5% (inactive). Further, the figures for the nuclei count in assay [2] and in assay [3] were 105% and 117%, respectively. Moreover, the figures for the fluorescence slope in assay [4] and in assay [6] were -0.47 (inactive) and 0.00561 (inactive), respectively. Also, the NADPH fluorescence slope in assay [5] was 7.6e-05 (inactive).

In general, inhibition refers to the drop in the measured response relative to a control, in per cent.
